hERG protect – compounds protecting human hERG from proarrhythmic drug block; activation (rescue from dofetilide block), less the hit threshold, % at 10 µM; Q12809; hit rate 0.51% among 310,000; CHO-hERG, FluxOR thallium flux, dofetilide IC70 present;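 active means activation above the mean of controls blocked by dofetilide plus 5 SD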;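 further: thallium influx through hERG after potassium depolarization seen as dye fluorescence rise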
KCNK3 block – human KCNK3 channel inhibition, primary screen. CHO-KCNK3 thallium flux, FluxOR fluorescence; active compounds read low. B-score at 10 µM. O14649. hit rate 0.84% among 340,000;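 active means B-score under library mean minus 4 SD, starting fluorescence ratio at most library mean plus 5 SD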;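 further: more negative B-score means stronger inhibition of thallium flux through KCNK3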
KCNQ1 pot – potentiators or activators of human KCNQ1 potassium channel; P51787; CHO-K1 KCNQ1, thallium flux FluxOR fluorescence; active compounds read high; B-score at 10 µM; hit rate 0.35% among 310,000;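 active means fluorescence ratio B-score, a plate-corrected score, at least three library SD, with initial intensity B-score within 5 SD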
Target sequence (P51787 whole entry, looked up): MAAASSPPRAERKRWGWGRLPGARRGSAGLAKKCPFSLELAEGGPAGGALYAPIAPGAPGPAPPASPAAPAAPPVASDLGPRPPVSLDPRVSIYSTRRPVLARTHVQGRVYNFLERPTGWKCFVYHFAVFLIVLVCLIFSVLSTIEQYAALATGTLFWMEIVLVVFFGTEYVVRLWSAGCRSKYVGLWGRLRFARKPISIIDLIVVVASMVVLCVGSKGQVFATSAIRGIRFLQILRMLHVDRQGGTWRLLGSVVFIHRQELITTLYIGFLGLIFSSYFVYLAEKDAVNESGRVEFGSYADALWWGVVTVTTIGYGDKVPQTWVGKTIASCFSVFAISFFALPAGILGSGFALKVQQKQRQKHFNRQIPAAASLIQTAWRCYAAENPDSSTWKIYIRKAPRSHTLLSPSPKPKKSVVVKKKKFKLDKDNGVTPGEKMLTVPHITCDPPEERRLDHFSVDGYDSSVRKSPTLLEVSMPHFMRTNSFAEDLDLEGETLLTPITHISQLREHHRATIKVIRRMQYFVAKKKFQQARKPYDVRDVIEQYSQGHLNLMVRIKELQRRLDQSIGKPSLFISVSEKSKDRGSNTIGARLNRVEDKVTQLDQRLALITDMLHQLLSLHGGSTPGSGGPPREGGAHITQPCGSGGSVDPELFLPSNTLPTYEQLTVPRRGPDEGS
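Material: CHO-K1 cells stably expressing KCNQ1. Medium: assay buffer for compound exposure, DMSO matched across wells. Reagent: K+/Tl+ depolarizing stimulus. Compound dosing: single-concentration screen. Times: 37 °C overnight plating, 90-min dark dye load, 20-min compound pretreatment. Technique: FluxOR Tl+ flux fluorescence.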
KCNK9 inh – inhibitors of human KCNK9 two-pore domain potassium channel | Q9NPC2 | HEK293 KCNK9, FluxOR thallium flux fluorescence; active compounds read low | B-score at 10 µM | hit rate 1.2% among 310,000 | AID 488922;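 active means ratio B-score over 3 SD below the library mean, with starting fluorescence within 5 SD of its mean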;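 further: negative B-score means less thallium flux so channel inhibition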
KCNQ1 block – inhibitors of human KCNQ1 potassium channel; CHO-K1 KCNQ1, FluxOR thallium flux fluorescence; active compounds read high; B-score at 10 µM; hit rate 1.3% among 310,000; AID 2642; P51787;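 active means compounds whose thallium flux B-score, printed positive for inhibition, exceeds three library SD while starting fluorescence stays within three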;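 further: channel opened by potassium depolarization with thallium stimulus after 20 min compound exposure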
KCNK3 inh conf – confirmation of human KCNK3 two-pore domain potassium channel inhibitors; shares compounds with KCNK3 block; CHO-KCNK3 thallium flux, FluxOR fluorescence; 0% buffer, 100% carvedilol maximal block; ratio percent of control, % at 10 µM; hit rate 99% among 2,400; AID 651638;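 active means ratio percent of control, averaged over triplicates, above buffer control mean plus 5 SD, cut at about 64% in these data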;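 further: ratio is the fluorescence rise from min to max over baseline after thallium stimulus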
KCNK3 uninduced – activity in cells without induced KCNK3 expression | non-induced KCNK3 parental cells, FluxOR thallium flux; active compounds read low | thallium flux ratio (lower = more inhibition) at 10 µM | hit rate 40% among 2,400 | shares compounds with KCNK3 block | AID 651747;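 active means thallium flux ratio, averaged over three wells, more than 5 SD below the buffer control mean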;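 further: host cells are CHO cells without KCNK3 induction; ratio is peak minus trough fluorescence over baseline then normalized to buffer controls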
* = called active by the depositor; i = inactive; · = no result shown. Most compounds without a hit are left out; they make up all but 3.1% or so of the library.

SMILES	hERG protect	KCNK3 block	KCNQ1 pot	KCNK9 inh	KCNQ1 block	KCNK3 inh conf	KCNK3 uninduced
COC(=O)C1=C(C)NC2=C(C(=O)CCC2)C1c1ccsc1 (centres undefined)	0	·	i	i	i	·	·
O=C1c2ccccc2C(Nc2ccc(S(=O)(=O)N3CCCCC3)cc2)N1Cc1ccco1 (centres undefined)	-15	-12*	i	-7.2*	i	100*	i
CSC(=Nc1ccccc1)N=C(SCc1ccccc1)N(C)C	·	i	·	·	·	·	·
Cc1ccc(C(=O)NCC(=O)NC23CC4CC(CC(C4)C2)C3)cc1	-7	i	i	i	i	·	·
COc1ccc(N(C)S(=O)(=O)c2cccc(C(=O)N3CCN(S(=O)(=O)c4ccc(C)cc4)CC3)c2)cc1	-13	i	i	-12*	i	92*	i
CCN(CC(=O)Nc1c(C(=O)OC)[nH]c2ccc(Cl)cc12)c1ccc2c(c1)OCO2	-7	-9.2*	i	-7.2*	i	105*	0.15*
CCOc1ccccc1NC1=C(Cl)C(=O)N(Cc2ccccc2)C1=O	-3	-8.8*	i	i	i	117*	0.15*
CCCCCCCCC(=O)Nc1cc(C)ccc1OC	-13	-11*	i	i	i	103*	i
CCn1c(O)c(/C=N/N=C/c2ccccc2)c2ccc(C3=NNC(=O)CC3)cc21	-22	-8.9*	i	i	i	131*	0.12*
COc1ccc(OC)c(S(=O)(=O)n2cnc3cc(C)c(C)cc32)c1	-5	-11*	i	i	i	99*	i
CSc1ccccc1NC(=O)CN1CCN(S(=O)(=O)c2ccccc2[N+](=O)[O-])CC1	·	i	·	·	·	·	·
O=C(COC(=O)CC(c1ccccc1)c1ccccc1)Nc1cccc(F)c1	-13	i	i	i	i	·	·
CC(C)CCn1c(=O)c2ccccc2n2c(CCl)nnc12	-11	i	i	i	i	·	·
O=C(Nc1ccc(F)cc1)Nc1ccccc1F	-7	i	i	i	i	·	·
CCOC(=O)c1cnc(-n2nc(C)cc2C)nc1NC1CCCC1	-30	-9.4*	i	i	i	131*	0.11*
CC(CN1CCN(C/C=C/c2ccccc2)CC1)c1ccccc1 (centres undefined)	-1	i	i	i	i	·	·
Cc1sc2ncnc(N3CCC(C(=O)Nc4ccc(Br)cc4Br)CC3)c2c1C	-10	-8.8*	i	i	i	113*	i
O=C(NCC1CCCO1)C1CC(=O)N(c2ccccc2)C1 (centres undefined)	-15	i	i	i	i	·	·
CN1CCN(C(CNC(=O)c2ccc(Br)o2)c2ccc(F)cc2)CC1 (centres undefined)	-15	i	i	i	i	·	·
CC(C)Nc1cc(C(C)(C)C)nc2c(-c3ccccc3)cnn12	-13	-10*	i	i	i	82*	0.14*
COc1ccccc1N(C)S(=O)(=O)c1ccc(C(=O)Nc2cccc(Br)c2)cc1	·	-12*	·	·	·	125*	i
O=C(NC1CCCCC1)C1CCC(=O)N(Cc2cccc(C(F)(F)F)c2)C1 (centres undefined)	-5	i	i	i	i	·	·
COc1ccc(OC)c(/C=C/C(=O)c2ccc(Cl)cc2)c1	-10	-10*	i	-6.9*	i	120*	0.16*
CC(C)N1C(=O)S/C(=C/c2ccc(Sc3nc4ccccc4[nH]3)o2)C1=O	-8	-11*	i	i	i	132*	i
Cc1cc(/C=C2\SC(=S)NC2=O)c(C)n1-c1cccc(O)c1	-17	-8.9*	i	-7.3*	i	113*	0.15*
SMILES	hERG protect	KCNK3 block	KCNQ1 pot	KCNK9 inh	KCNQ1 block	KCNK3 inh conf	KCNK3 uninduced
COc1ccc(C(=O)CCc2ccccc2)c(O)c1	-5	i	i	i	i	·	·
Cc1ccccc1NC(=O)CN1CCN(C(=O)c2ccco2)CC1	-6	i	i	i	i	·	·
CCc1ccc(-c2cc(C)no2)cc1S(=O)(=O)NCc1ccccc1OC	-10	-11*	i	i	i	98*	i
CCC(C(=O)NCCc1ccc(C)cc1)n1nc(C)c2c(C)n(-c3ccccc3)nc2c1=O (centres undefined)	-5	-9.4*	i	i	i	99*	i
COc1cc(C(=S)N2CCOCC2)ccc1OC(=O)c1ccccc1C	-6	-8.8*	i	i	i	90*	i
CC(OC(=O)C1CC1)C(=O)Nc1ncc(Cl)cc1Cl (centres undefined)	·	i	·	·	·	·	·
COc1ccc(C2C(C#N)=C(N)Oc3cc(O)ccc32)cc1Cl (centres undefined)	-16	-9*	i	i	6*	110*	0.15*
Cc1cccc(NC(=O)c2ccc(N(C)C3CCCCC3)c([N+](=O)[O-])c2)n1	-12	-11*	i	i	i	128*	0.12*
COc1ccc(S(=O)(=O)Nc2cc3c4c(c2)CCC(=O)N4CCC3)cc1C	-11	i	i	i	i	·	·
COC(=O)COc1ccc(Cl)cc1C1Nc2ccccc2C(=O)N1c1ccc(OC)cc1 (centres undefined)	-7	i	i	-8*	i	122*	0.16*
Cc1ccc2[nH]c3c(N4CCN(Cc5ccccc5)CC4)ncnc3c2c1	-25	-10*	i	i	i	130*	0.11*
CC1=CN2C(=NC(=O)CC2(C)C(=O)N(CC(=O)NC2CCCC2)Cc2ccc(Cl)cc2)C=C1 (centres undefined)	-3	i	i	i	i	·	·
CN(C)CC/C=C1/c2cc(F)ccc2CSc2ccc(F)cc21	-11	i	i	i	i	·	·
COc1ccccc1CCCNC(=O)C1CCC(=O)N(CCc2ccc(Cl)cc2)C1 (centres undefined)	-11	i	i	i	i	·	·
Cc1cc(C(=O)CN2C(=O)c3ccccc3C2=O)c(C)n1Cc1cccs1	-7	i	i	i	i	·	·
CCOC(=O)Nc1cc(C)ccc1OC	-7	i	i	i	i	·	·
CCCOc1cccc(C2C(C(=O)c3ccco3)=C(O)C(=O)N2c2nnc(C)s2)c1 (centres undefined)	-16	i	i	i	i	·	·
CCN(CC)S(=O)(=O)c1cc(-c2nnc(-c3ccc(Br)cc3)o2)ccc1Br	-4	-9.4*	i	i	i	110*	0.16*
COCCn1nnnc1C(c1ccc(C)cc1)N1CCN(Cc2ccc3c(c2)OCO3)CC1 (centres undefined)	-4	i	i	i	i	·	·
COc1ccc(CC2(C)OC(c3ccc(C)c([N+](=O)[O-])c3)=NN2C(C)=O)cc1 (centres undefined)	-12	i	i	i	i	·	·
